{
  "source": "ChEMBL document CHEMBL1275586",
  "about": "“Phenotypic susceptibility to bevirimat in isolates from HIV-1-infected patients without prior exposure to bevirimat” (Antimicrob Agents Chemother, 2010)",
  "key": {"[1]": {"tested_on": "Human immunodeficiency virus 1", "test": "Antiviral activity against Human immunodeficiency virus 1 LAI Gag-[…] V362I mutant infected in human MT-2 cells by XTT-assay relative to wild-type", "assay_type": "functional, MT2", "method_in_brief": "(§1)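 Site-directed mutants were made by two-round overlap PCR into the pXXLAI (HIV-1 LAI) backbone from an individual clone, then transfected into 293T cells, with supernatant harvested at 2 days. MT-2 cells were infected at an input giving an XTT signal-to-noise of 2.5–4.0, plated at ≈17,000 cells/well with drug dilutions, and read by XTT after 5 days. EC50 from % cell death; fold change vs wild-type LAI.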"}, "[2]": {"tested_on": "Human immunodeficiency virus 1", "test": "Antiviral activity against antiretroviral-pretreated PI-resistant Human immunodeficiency virus 1 isolate 24 harboring Gag-capsid V362I mutant gene, Gag-SP-1 V370A, N372T and T375A mutant gene and deletion at T371 in Gag-SP-1 infected in human MT-2 cells by XTT assay relative to wild-type", "assay_type": "functional, MT2", "method_in_brief": "(§2)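 Patient-derived Gag fragments were pooled as bacterial colonies to keep quasispecies diversity and ligated into the pXXLAI (HIV-1 LAI) backbone. Virus was made by transfecting 293T cells and harvesting supernatant 2 days later. MT-2 cells were infected at 37°C with an inoculum titrated to give an XTT signal-to-noise of 2.5–4.0. Cells were plated into drug dilutions, incubated 5 days at 37°C, and read by XTT absorbance (450−650 nm). EC50 was taken from percent cell death and expressed as fold change versus wild-type LAI.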"}, "[3]": {"tested_on": "Human immunodeficiency virus 1", "test": "Antiviral activity against Human immunodeficiency virus 1 isolate 31 harboring Gag-SP1 V370A, T371S, N372A/T, A374N/T and I376V mutant gene infected in human MT-2 cells by XTT assay relative to wild-type", "assay_type": "functional, MT2", "method_in_brief": "(§3)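 Patient Gag-protease (SfoI-XmaI) fragments were ligated into the pXXLAI backbone, with colonies pooled to keep quasispecies. Virus came from 293T transfection, harvested at 2 days. MT-2 infection at 37°C used an input giving XTT signal-to-noise of 2.5–4.0 (≈MOI 0.001). Cells at ≈17,000/well with drug dilutions, 5 days, 37°C; XTT 1 h, A450–650. EC50 from % cell death; fold change vs wild-type LAI.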"}, "[4]": {"tested_on": "Human immunodeficiency virus 1", "test": "Antiviral activity against Human immunodeficiency virus 1 isolates harboring Gag-SP-1 V370A mutant gene relative to wild-type", "assay_type": "functional", "method_in_brief": "as §1"}, "[5]": {"tested_on": "Human immunodeficiency virus 1", "test": "Antiviral activity against antiretroviral-pretreated Human immunodeficiency virus 1 isolate 22 infected in human MT-2 cells by XTT assay relative to wild-type", "assay_type": "functional, MT2", "method_in_brief": "as §2"}, "[6]": {"tested_on": "Human immunodeficiency virus 1", "test": "Antiviral activity against Human immunodeficiency virus 1 isolate 38 harboring Gag-SP1 V370A, N372S/G, S373P/T/Q/K, A374A/G/T/S, T375A and I376M mutant gene infected in human MT-2 cells by XTT assay relative to wild-type", "assay_type": "functional, MT2", "method_in_brief": "as §3"}, "[7]": {"tested_on": "Human immunodeficiency virus 1", "test": "Antiviral activity against Human immunodeficiency virus 1 isolate 7 harboring Gap-SP-1 V362I mutant infected in human MT-2 cells by XTT-assay relative to wild-type", "assay_type": "functional, MT2", "method_in_brief": "as §3"}, "[8]": {"tested_on": "Human immunodeficiency virus 1", "test": "Antiviral activity against antiretroviral-pretreated PI-resistant Human immunodeficiency virus 1 isolate 9 harboring Gag-SP1 T375N and I376V mutant gene infected in human MT-2 cells by XTT assay relative to wild-type", "assay_type": "functional, MT2", "method_in_brief": "as §2"}, "[9]": {"tested_on": "Human immunodeficiency virus 1", "test": "Antiviral activity against antiretroviral-pretreated PI-resistant Human immunodeficiency virus 1 isolate 4 harboring Gag-capsid G357S mutant gene and Gag-Sp-1 N372A, A374T and T375N mutant gene infected in human MT-2 cells by XTT assay relative to wild-type"}, "[10]": {"tested_on": "Human immunodeficiency virus 1", "test": "Antiviral activity against Human immunodeficiency virus 1 isolate 2 harboring Gag-capsid A146P, S173A, V215L, E230D, N252S, L268M and A340G mutant gene and protease L10I, I15V, K20R, M36I, S37N, M46I, L63P, V82A, N83H, I84V, I85T and L90M mutant gene infected in human MT-2 cells by XTT-assay relative to wild-type", "assay_type": "functional, MT2", "method_in_brief": "as §3"}, "[11]": {"tested_on": "Human immunodeficiency virus 1", "test": "Antiviral activity against Human immunodeficiency virus 1 isolate 32 harboring Gag-SP1 V370I and N372G mutant gene infected in human MT-2 cells by XTT assay relative to wild-type", "assay_type": "functional, MT2", "method_in_brief": "as §3"}, "[12]": {"tested_on": "Human immunodeficiency virus 1", "test": "Antiviral activity against antiretroviral-pretreated PI-resistant Human immunodeficiency virus 1 isolate 23 harboring Gag-capsid G357S and V362I mutant gene, Gag-SP-1 V370A and T375A mutant gene and deletion at T371 in Gag-SP-1 infected in human MT-2 cells by XTT assay relative to wild-type", "assay_type": "functional, MT2", "method_in_brief": "as §2"}, "[13]": {"tested_on": "Human immunodeficiency virus 1", "test": "Antiviral activity against antiretroviral-pretreated PI-resistant Human immunodeficiency virus 1 isolate 25 harboring Gag-capsid G357S mutant gene and Gag-SP-1 […] mutant gene infected in human MT-2 cells by XTT assay relative to wild-type", "assay_type": "functional, MT2", "method_in_brief": "as §2"}, "[14]": {"tested_on": "Human immunodeficiency virus 1", "test": "Antiviral activity against Human immunodeficiency virus 1 isolate 29 harboring Gag-capsid I138M, A146P, R286K and A326S mutant gene and protease L10F, I13V, V32I, M36L, S37N, M46I, I47V, I62V, L63P, A71I, I72V and V82A mutant gene infected in human MT-2 cells by XTT-assay relative to wild-type", "assay_type": "functional, MT2", "method_in_brief": "as §3"}, "[15]": {"tested_on": "Human immunodeficiency virus 1", "test": "Antiviral activity against antiretroviral-pretreated PI-resistant Human immunodeficiency virus 1 isolate 6 harboring Gag-SP-1 V370A,S373A and A374T mutant gene infected in human MT-2 cells by XTT assay relative to wild-type", "assay_type": "functional, MT2", "method_in_brief": "as §2"}, "[16]": {"tested_on": "Human immunodeficiency virus 1", "test": "Antiviral activity against Human immunodeficiency virus 1 isolate 39 harboring Gag-capsid G357S and V362I mutant gene and Gag-SP-1 T375A mutant gene infected in human MT-2 cells by XTT assay relative to wild-type", "assay_type": "functional, MT2", "method_in_brief": "as §3"}, "[17]": {"tested_on": "Human immunodeficiency virus 1", "test": "Antiviral activity against Human immunodeficiency virus 1 isolate 37 harboring Gag-capsid G357S mutant gene and Gag-SP1 I376V mutant gene infected in human MT-2 cells by XTT assay relative to wild-type", "assay_type": "functional, MT2", "method_in_brief": "as §3"}, "[18]": {"tested_on": "Human immunodeficiency virus 1", "test": "Antiviral activity against Human immunodeficiency virus 1 isolate 30 infected in human MT-2 cells by XTT assay relative to wild-type", "assay_type": "functional, MT2"}, "[19]": {"tested_on": "Human immunodeficiency virus 1", "test": "Antiviral activity against antiretroviral-pretreated PI-resistant Human immunodeficiency virus 1 isolate 1 harboring Gag-Sp-1 S368C, V370A and A374N mutant gene deletion at T371 in Gag-SP-1 infected in human MT-2 cells by XTT assay relative to wild-type", "assay_type": "functional, MT2", "method_in_brief": "as §2"}, "[20]": {"tested_on": "Human immunodeficiency virus 1", "test": "Antiviral activity against antiretroviral-pretreated Human immunodeficiency virus 1 isolate 12 harboring Gag-capsid G357S and V362I mutant gene infected in human MT-2 cells by XTT assay relative to wild-type", "assay_type": "functional, MT2", "method_in_brief": "as §2"}, "[21]": {"tested_on": "Human immunodeficiency virus 1", "test": "Antiviral activity against Human immunodeficiency virus 1 isolate 6 harboring Gag-SP-1 V370, S373 and A374 mutant infected in human MT-2 cells by XTT-assay relative to wild-type", "assay_type": "functional, MT2", "method_in_brief": "as §3"}, "[22]": {"tested_on": "Human immunodeficiency virus 1", "test": "Antiviral activity against Human immunodeficiency virus 1 isolates harboring deletion at T371 in Gag-SP-1 relative to wild-type", "assay_type": "functional", "method_in_brief": "as §1"}, "[23]": {"tested_on": "Human immunodeficiency virus 1", "test": "Antiviral activity against Human immunodeficiency virus 1 isolate 36 harboring Gag-SP1 […], A374N and T375A mutant gene infected in human MT-2 cells by XTT assay relative to wild-type", "assay_type": "functional, MT2", "method_in_brief": "as §3"}},
  "data": [
    {"smiles": "C=C(C)[C@@H]1CC[C@]2(C(=O)O)CC[C@]3(C)[C@H](CC[C@@H]4[C@@]5(C)CC[C@H](OC(=O)CC(C)(C)C(=O)O)C(C)(C)[C@@H]5CC[C@]43C)[C@@H]12", "note": "[BEVIRIMAT]", "values": [
      {"measurement": "fold change (FC)", "setting": "[1]", "result": ">100"},
      {"measurement": "fold change (FC)", "setting": "[2]", "result": ">100"},
      {"measurement": "fold change (FC)", "setting": "[3]", "result": ">100"},
      {"measurement": "fold change (FC)", "setting": "[4]", "result": ">151.4"},
      {"measurement": "fold change (FC)", "setting": "[5]", "result": 0.7},
      {"measurement": "fold change (FC)", "setting": "[6]", "result": ">100"},
      {"measurement": "fold change (FC)", "setting": "[7]", "result": ">100"},
      {"measurement": "fold change (FC)", "setting": "[8]", "result": 4.7},
      {"measurement": "fold change (FC)", "setting": "[9]", "result": ">100"},
      {"measurement": "fold change (FC)", "setting": "[10]", "result": ">100"},
      {"measurement": "fold change (FC)", "setting": "[11]", "result": 0.9},
      {"measurement": "fold change (FC)", "setting": "[12]", "result": ">100"},
      {"measurement": "fold change (FC)", "setting": "[13]", "result": 11},
      {"measurement": "fold change (FC)", "setting": "[14]", "result": ">100"},
      {"measurement": "fold change (FC)", "setting": "[15]", "result": ">100"},
      {"measurement": "fold change (FC)", "setting": "[16]", "result": ">100"},
      {"measurement": "fold change (FC)", "setting": "[17]", "result": 4.6},
      {"measurement": "fold change (FC)", "setting": "[18]", "result": 5.2},
      {"measurement": "fold change (FC)", "setting": "[19]", "result": ">100"},
      {"measurement": "fold change (FC)", "setting": "[20]", "result": ">100"},
      {"measurement": "fold change (FC)", "setting": "[21]", "result": 0.4},
      {"measurement": "fold change (FC)", "setting": "[22]", "result": 52.2},
      {"measurement": "fold change (FC)", "setting": "[23]", "result": 1.8}
    ]}
  ]
}
